ChEMBL document CHEMBL1126715, “Synthesis and tissue distribution of (m-[125I]iodobenzyl)trozamicol ([125I]MIBT): potential radioligand for mapping central cholinergic innervation” (J Med Chem, 1993)

Experiments:
[1] = Ratio of effect of vesamicol on the accumulation between rat brain and blood in group 2; type: ADME, organism-based
Summary of the method: (§1)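 Male Wistar rats (n = 4/group) given iv vehicle (100 μL 50% aqueous EtOH) or dl-vesamicol (1.01 μmol/kg); 15 min later iv radiotracer (2.0 μCi in 100 μL 50% aqueous EtOH); killed 30 min post-tracer. Blood by cardiac puncture, organs weighed and γ-counted vs 1:100 injected-dose dilution; % dose/g tissue (range); tissue/blood ratios.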

Rattus norvegicus [2] = organism: Rattus norvegicus; assay: Effect of vesamicol on the accumulation in rat lung in group 1 (n=3); type: ADME, organism-based; conditions: in vivo; summary of the method: as §1
[3] = Ratio of effect of vesamicol on the accumulation between rat heart and blood in group 2; type: ADME, organism-based; summary of the method: as §1
Rattus norvegicus [4] = organism: Rattus norvegicus; assay: Tissue distribution in rat heart after 5 minutes (n=3); type: ADME, organism-based; conditions: in vivo
Summary of the method: (§2)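 Male Wistar rats (200-350 g) under ether anesthesia; radiotracer (3-5 μCi in 0.1 mL 50% aqueous ethanol) given iv. At 5, 30, 60 and 180 min, blood was drawn by cardiac puncture and animals were killed by cardiectomy. Organs were weighed and γ-counted against a 1:100 dilution of the injected dose. Results are given as % injected dose/g tissue; ratios are taken between tissue levels.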

Rattus norvegicus [5] = organism: Rattus norvegicus; assay: Tissue distribution in rat kidney after 180 minutes (n=3); type: ADME, organism-based; conditions: in vivo, 3 h; summary of the method: as §2
Rattus norvegicus [6] = organism: Rattus norvegicus; assay: Tissue distribution in rat gonads after 180 minutes (n=3); type: ADME, organism-based, Gonad; conditions: in vivo, 3 h; summary of the method: as §2
Rattus norvegicus [7] = organism: Rattus norvegicus; assay: Effect of vesamicol on the accumulation in rat lung in group 2 (n=3); type: ADME, organism-based; conditions: in vivo
Rattus norvegicus [8] = organism: Rattus norvegicus; assay: Tissue distribution in rat liver after 180 minutes (n=3); type: ADME, organism-based; conditions: in vivo, 3 h
Summary of the method: (§3)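 Male Wistar rats (200-350 g) under ether, iv [125I]tracer (3-5 μCi in 0.1 mL 50% aqueous EtOH). At 5, 30, 60 or 180 min, blood taken by cardiac puncture and the rat killed by cardiectomy. Organs weighed and γ-counted against 1:100 dilutions of the injected dose; results in % injected dose/g, with range.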

Rattus norvegicus [9] = organism: Rattus norvegicus; assay: Tissue distribution in rat spleen after 180 minutes (n=3); type: ADME, organism-based; conditions: in vivo, 3 h; summary of the method: as §2
Rattus norvegicus [10] = organism: Rattus norvegicus; assay: Ratio of tissue distribution between rat brain and blood after 5 min; type: ADME, organism-based; conditions: brain, 5 min
Summary of the method: (§4)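 Male Wistar rats (200-350 g) under ether anesthesia, iv radiotracer (3-5 μCi in 0.1 mL 50% aqueous ethanol). At 5, 30, 60, 180 min blood taken by cardiac puncture, animal killed by cardiectomy; organs weighed, γ-counted against 1:100 injected-dose dilution; % injected dose/g tissue; brain/blood ratio.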

Rattus norvegicus [11] = organism: Rattus norvegicus; assay: Effect of vesamicol on the accumulation in rat spleen in group 1 (n=3); type: ADME, organism-based; conditions: in vivo; summary of the method: as §1
Rattus norvegicus [12] = organism: Rattus norvegicus; assay: Tissue distribution in rat thyroid after 30 minutes (n=3); type: ADME, organism-based, Thyroid gland; conditions: in vivo, 0.5 h; summary of the method: as §2
Rattus norvegicus [13] = organism: Rattus norvegicus; assay: Effect of vesamicol on the accumulation in rat brain in group 2 (n=3); type: ADME, organism-based; conditions: in vivo
Rattus norvegicus [14] = organism: Rattus norvegicus; assay: Tissue distribution in rat gonads after 5 minutes (n=3); type: ADME, organism-based, Gonad; conditions: in vivo; summary of the method: as §2
Rattus norvegicus [15] = organism: Rattus norvegicus; assay: Tissue distribution in rat thyroid after 180 minutes (n=3); type: ADME, organism-based, Thyroid gland; conditions: in vivo, 3 h; summary of the method: as §2
Rattus norvegicus [16] = organism: Rattus norvegicus; assay: Effect of vesamicol on the accumulation in rat liver in group 1 ([…]); type: ADME, organism-based; conditions: in vivo; summary of the method: as §1
Rattus norvegicus [17] = organism: Rattus norvegicus; assay: Tissue distribution in rat blood after 180 minutes (n=3); type: ADME, organism-based; conditions: in vivo, 3 h; summary of the method: as §2
Rattus norvegicus [18] = organism: Rattus norvegicus; assay: Tissue distribution in rat blood after 60 minutes (n=3); type: ADME, organism-based; conditions: in vivo, 1 h; summary of the method: as §3
Rattus norvegicus [19] = organism: Rattus norvegicus; assay: Tissue distribution in rat gonads after 30 minutes (n=3); type: ADME, organism-based, Gonad; conditions: in vivo, 0.5 h; summary of the method: as §2
Rattus norvegicus [20] = organism: Rattus norvegicus; assay: Effect of vesamicol on the accumulation in rat brain in group 1 (n=3); type: ADME, organism-based; conditions: in vivo; summary of the method: as §1
Rattus norvegicus [21] = organism: Rattus norvegicus; assay: Effect of vesamicol on the accumulation in rat muscle in group 2 (n=3); type: ADME, organism-based, Muscle tissue; conditions: in vivo; summary of the method: as §1
Rattus norvegicus [22] = organism: Rattus norvegicus; assay: Effect of vesamicol on the accumulation in rat kidney in group 2 (n=3); type: ADME, organism-based; conditions: in vivo
[23] = Ratio of tissue distribution between rat heart and blood after 180 min; type: ADME, organism-based; summary of the method: as §2
[24] = Ratio of effect of vesamicol on the accumulation between rat heart and blood in group 1; type: ADME, organism-based; summary of the method: as §1
Rattus norvegicus [25] = organism: Rattus norvegicus; assay: Tissue distribution in rat spleen after 5 minutes (n=3); type: ADME, organism-based; conditions: in vivo; summary of the method: as §3
Rattus norvegicus [26] = organism: Rattus norvegicus; assay: Effect of vesamicol on the accumulation in rat blood in group 2 (n=3); type: ADME, organism-based; conditions: in vivo; summary of the method: as §1
Rattus norvegicus [27] = organism: Rattus norvegicus; assay: Tissue distribution in rat kidney after 5 minutes (n=3); type: ADME, organism-based; conditions: in vivo; summary of the method: as §2
Rattus norvegicus [28] = organism: Rattus norvegicus; assay: Effect of vesamicol on the accumulation in rat heart in group 2 (n=3); type: ADME, organism-based; conditions: in vivo; summary of the method: as §1
Rattus norvegicus [29] = organism: Rattus norvegicus; assay: Ratio of tissue distribution between rat heart and blood after 30 min; type: ADME, organism-based; conditions: other tissue, 0.5 h; summary of the method: as §2
Rattus norvegicus [30] = organism: Rattus norvegicus; assay: Effect of vesamicol on the accumulation in rat gonads in group 1 (n=3); type: ADME, organism-based; conditions: in vivo
Rattus norvegicus [31] = organism: Rattus norvegicus; assay: Ratio of tissue distribution between rat brain and blood after 180 min; type: ADME, organism-based; conditions: 3 h; summary of the method: as §4
Rattus norvegicus [32] = organism: Rattus norvegicus; assay: Ratio of tissue distribution between rat heart and blood after 60 min; type: ADME, organism-based; conditions: other tissue, 1 h; summary of the method: as §2
Rattus norvegicus [33] = organism: Rattus norvegicus; assay: Tissue distribution in rat brain after 60 minutes (n=3); type: ADME, organism-based; conditions: in vivo, 1 h; summary of the method: as §2
Rattus norvegicus [34] = organism: Rattus norvegicus; assay: Tissue distribution in rat kidney after 60 minutes (n=3); type: ADME, organism-based; conditions: in vivo, 1 h; summary of the method: as §2
Rattus norvegicus [35] = organism: Rattus norvegicus; assay: Tissue distribution in rat liver after 60 minutes (n=3); type: ADME, organism-based; conditions: in vivo, 1 h; summary of the method: as §2
Rattus norvegicus [36] = organism: Rattus norvegicus; assay: Tissue distribution in rat lung after 5 minutes (n=3); type: ADME, organism-based; conditions: in vivo; summary of the method: as §2

O[C@@H]1CCN(Cc2cccc([125I])c2)C[C@H]1N1CCC(c2ccccc2)CC1 (stereo in doubt; (-))
Kp [1]: 5.59
Dose/g (Rattus norvegicus [2]): 2.36%
Kp [3]: 2.4
Dose/g (Rattus norvegicus [4]): 1.32%
Dose/g (Rattus norvegicus [5]): 3.27%
Dose/g (Rattus norvegicus [6]): 0.2%
Dose/g (Rattus norvegicus [7]): 1.59%
Dose/g (Rattus norvegicus [8]): 2.23%
Dose/g (Rattus norvegicus [9]): 1.28%
Ratio (Rattus norvegicus [10]): 4.27
Dose/g (Rattus norvegicus [11]): 1.05%
Dose/g (Rattus norvegicus [12]): 3.15%
Dose/g (Rattus norvegicus [13]): 0.34%
Dose/g (Rattus norvegicus [14]): 0.19%
Dose/g (Rattus norvegicus [15]): 11.55%
Dose/g (Rattus norvegicus [16]): 1.91%
Dose/g (Rattus norvegicus [17]): 0.1%
Dose/g (Rattus norvegicus [18]): 0.1%
Dose/g (Rattus norvegicus [19]): 0.23%
Dose/g (Rattus norvegicus [20]): 0.68%
Dose/g (Rattus norvegicus [21]): 0.16%
Dose/g (Rattus norvegicus [22]): 1.13%
Kp at 3 h [23]: 5.32
Kp [24]: 2.75
Dose/g (Rattus norvegicus [25]): 1.04%
Dose/g (Rattus norvegicus [26]): 0.12%
Dose/g (Rattus norvegicus [27]): 3.71%
Dose/g (Rattus norvegicus [28]): 0.3%
Ratio (Rattus norvegicus [29]): 6.87
Dose/g (Rattus norvegicus [30]): 0.15%
Ratio (Rattus norvegicus [31]): 9.87
Ratio (Rattus norvegicus [32]): 5.97
Dose/g (Rattus norvegicus [33]): 0.83%
Dose/g (Rattus norvegicus [34]): 3.13%
Dose/g (Rattus norvegicus [35]): 2.63%
Dose/g (Rattus norvegicus [36]): 5.9%
